Experimental data published in ChEMBL document CHEMBL5120856, “New salicylic acid derivatives, double inhibitors of glycolate oxidase and lactate dehydrogenase, as effective agents decreasing oxalate production” (Eur J Med Chem, 2022).
Active and inactive are the calls of the source. The calls are words filed in the database; no cut-off is given here.

Columns and labels:
[1] = target: T1, 2-Hydroxyacid oxidase 1 (Mus musculus, UniProt Q9WU19); experiment: Inhibition of N-terminal His-tagged mouse recombinant glycolate oxidase expressed in Escherichia coli BL21 (DE3) cells using glycolate as substrate preincubated for 10 mins followed by substrate addition and measured after 10 mins by Amplex red and horseradish peroxidase based fluorescence assay
T1 sequence (Q9WU19 whole entry): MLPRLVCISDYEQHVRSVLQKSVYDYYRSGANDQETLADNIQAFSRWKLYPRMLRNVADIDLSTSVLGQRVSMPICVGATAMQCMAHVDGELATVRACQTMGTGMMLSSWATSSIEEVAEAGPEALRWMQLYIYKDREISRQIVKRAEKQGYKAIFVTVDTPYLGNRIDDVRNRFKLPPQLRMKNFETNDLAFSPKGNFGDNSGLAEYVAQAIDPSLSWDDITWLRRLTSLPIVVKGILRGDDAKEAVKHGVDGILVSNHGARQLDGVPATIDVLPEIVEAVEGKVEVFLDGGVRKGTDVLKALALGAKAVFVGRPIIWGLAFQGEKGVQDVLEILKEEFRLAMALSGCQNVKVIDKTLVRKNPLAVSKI

[2] = target: T2, L-lactate dehydrogenase B chain (Homo sapiens, UniProt P07195); experiment: Inhibition of human recombinant LDHB using pyruvate as substrate preincubated for 10 mins followed by substrate addition and measured every 60 sec for 10 mins in the presence of NADH by fluorescence assay
[3] = target: T1, 2-Hydroxyacid oxidase 1; experiment: Non-competitive mixed inhibition of N-terminal His-tagged mouse recombinant glycolate oxidase expressed in Escherichia coli BL21 (DE3) cells assessed as inhibition constant using varying concentration of glycolate as substrate measured every 60 sec for 15 mins by Amplex red and horseradish peroxidase based fluorescence assay
[4] = target: T2, L-lactate dehydrogenase B chain; experiment: Non-competitive inhibition of human recombinant LDHB assessed as inhibition constant using varying concentration of pyruvate as substrate preincubated for 10 mins followed by substrate addition and measured every 60 sec for 10 mins in the presence of NADH by fluorescence assay
[5] = target: T2, L-lactate dehydrogenase B chain; experiment: Mixed inhibition of human recombinant LDHB assessed as inhibition constant using varying concentration of pyruvate as substrate preincubated for 10 mins followed by substrate addition and measured every 60 sec for 10 mins in the presence of NADH by fluorescence assay
[6] = target: T3, 2-Hydroxyacid oxidase 1 (Mus musculus) (UniProt Q9WU19); experiment: Non-competitive mixed inhibition of N-terminal His-tagged mouse recombinant glycolate oxidase expressed in Escherichia coli BL21 (DE3) cells assessed as decrease in Vmax with increase in apparent Km using glycolate as substrate upto 60 microM
T3 sequence (whole entry): T1 sequence (Q9WU19 whole entry)

[7] = test system: Hepatocyte; experiment: Cytotoxicity against hyperoxaluric-primary hepatocyte isolated from Hoga1-knockdown PH3 C57BL/6 mouse assessed as cell death at 10 uM by MTS assay; format: toxicity, cell-based; conditions: hepatocytes, Hoga1-knockdown PH3, 10 µM
Method in brief: (§1)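 Primary hepatocytes from Agxt1-/- (PH1, 5 mM glycolate), Grhpr-/- (PH2, 10 mM glycolate) or Hoga1-/- (PH3, 10 mM hydroxyproline) mice, incubated with inhibitor at 10 μM; viability followed through the oxalate assay by MTS tetrazolium method.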

[8] = test system: Hepatocyte; experiment: Cytotoxicity against hyperoxaluric-primary hepatocyte isolated from Grhpr-knockdown PH2 C57BL/6 mouse assessed as cell death at 10 uM by MTS assay; format: toxicity, cell-based; conditions: hepatocytes, Grhpr-knockdown PH2 (primary hyperoxaluria type 2); method in brief: as §1
[9] = test system: Hepatocyte; experiment: Cytotoxicity against hyperoxaluric-primary hepatocyte isolated from Agxt1-knockdown PH1 C57BL/6 mouse assessed as cell death at 10 uM by MTS assay; format: toxicity, cell-based; conditions: hepatocytes, Agxt1-knockdown PH1, 10 µM; method in brief: as §1
[10] = test system: Hepatocyte; experiment: Inhibition of GO/LDHA in hyperoxaluric-primary hepatocyte isolated from Agxt1 knockdown PH1 C57BL/6 mouse assessed as reduction in extracellular oxalate concentration at 10 uM measured at 48 hrs in the presence of glycolate relative to control; format: cell-based; set-up: scale not given: the % may be the effect or the level left
Method in brief: (§2)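 Agxt1-/- mouse primary hepatocytes cultured with 5 mM glycolate, inhibitor at 10 μM; extracellular oxalate measured by colorimetric kit 24 and 48 h after inhibitor addition; relative oxalate = oxalate with inhibitor over oxalate without inhibitor; negative values mean below detection limit; mean of three/four replicates ± SD.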

[11] = test system: Hepatocyte; experiment: Inhibition of GO/LDHA in hyperoxaluric-primary hepatocyte isolated from Agxt1 knockdown PH1 C57BL/6 mouse assessed as reduction in relative oxalate output at 10 uM measured at 24 hrs in the presence of glycolate relative to control; format: cell-based; set-up: scale not given: the % may be the effect or the level left; method in brief: as §2
[12] = test system: Hepatocyte; experiment: Inhibition of GO/LDHA in hyperoxaluric-primary hepatocyte isolated from Grhpr-knockdown PH2 C57BL/6 mouse assessed as reduction in relative oxalate output at 10 uM measured at 24 hrs in the presence of glycolate relative to control; format: cell-based; set-up: scale not given: the % may be the effect or the level left
Method in brief: (§3)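 Grhpr-/- mouse primary hepatocytes cultured with 10 mM glycolate, inhibitor at 10 μM; extracellular oxalate determined colorimetrically at 24 and 48 h post-treatment, expressed relative to untreated medium (RO); negative RO means below detection limit; three/four replicates, mean ± SD.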

[13] = test system: Hepatocyte; experiment: Inhibition of GO/LDHA in hyperoxaluric-primary hepatocyte isolated from Hoga1-knockdown PH3 C57BL/6 mouse assessed as reduction in relative oxalate output at 10 uM measured at 24 hrs in the presence of hydroxyproline relative to control; format: cell-based; set-up: scale not given: the % may be the effect or the level left
Method in brief: (§4)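 Hoga1-/- mouse primary hepatocytes challenged with 10 mM hydroxyproline, inhibitor 10 μM; extracellular oxalate measured by colorimetric kit 24 and 48 h after dosing, given as ratio to oxalate without inhibitor; negative values are below detection limit; mean of three/four replicates ± SD.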

[14] = test system: Hepatocyte; experiment: Inhibition of GO/LDHA in hyperoxaluric-primary hepatocyte isolated from Grhpr-knockdown PH2 C57BL/6 mouse assessed as reduction in relative oxalate output at 10 uM measured at 48 hrs in the presence of glycolate relative to control; format: cell-based; set-up: scale not given: the % may be the effect or the level left; method in brief: as §3
[15] = test system: Hepatocyte; experiment: Inhibition of GO/LDHA in hyperoxaluric-primary hepatocyte isolated from Hoga1-knockdown PH3 C57BL/6 mouse assessed as reduction in relative oxalate output at 10 uM measured at 48 hrs in the presence of hydroxyproline relative to control; format: cell-based; set-up: scale not given: the % may be the effect or the level left; method in brief: as §4
[16] = Inhibition of GO/LDHA in hyperoxaluric-primary hepatocyte isolated from Agxt1 knockdown PH1 C57BL/6 mouse measured at 24 hrs in the presence of 5 mM glycolate; format: cell-based
Method in brief: (§5)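 Agxt1-/- hepatocytes with 5 mM glycolate; eight inhibitor concentrations per replicate; extracellular oxalate measured colorimetrically at 24 or 48 h; EC50 as mean of three/four replicates ± SD.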

[17] = Inhibition of GO/LDHA in hyperoxaluric-primary hepatocyte isolated from Grhpr-knockdown PH2 C57BL/6 mouse measured at 24 hrs in the presence of 10 mM glycolate; format: cell-based
Method in brief: (§6)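 Grhpr-/- hepatocytes with 10 mM glycolate; eight inhibitor concentrations per replicate; colorimetric extracellular oxalate at 24 or 48 h; EC50 as mean of three/four replicates ± SD.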

[18] = Inhibition of GO/LDHA in hyperoxaluric-primary hepatocyte isolated from Hoga1-knockdown PH3 C57BL/6 mouse measured at 24 hrs in the presence of hydroxyproline; format: cell-based
Method in brief: (§7)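 Hoga1-/- hepatocytes with 10 mM hydroxyproline; eight inhibitor concentrations per replicate; colorimetric extracellular oxalate at 24 or 48 h; EC50 as mean of three/four replicates ± SD.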

[19] = Inhibition of GO/LDHA in hyperoxaluric-primary hepatocyte isolated from Agxt1 knockdown PH1 C57BL/6 mouse measured at 48 hrs in the presence of 5 mM glycolate; format: cell-based; method in brief: as §5
[20] = Inhibition of GO/LDHA in hyperoxaluric-primary hepatocyte isolated from Grhpr-knockdown PH2 C57BL/6 mouse measured at 48 hrs in the presence of 10 mM glycolate; format: cell-based; method in brief: as §6
[21] = Inhibition of GO/LDHA in hyperoxaluric-primary hepatocyte isolated from Hoga1-knockdown PH3 C57BL/6 mouse measured at 48 hrs in the presence of hydroxyproline; format: cell-based; method in brief: as §7
[22] = test system: HEK293; experiment: Cytotoxicity against HEK293 cells assessed as reduction in cell viability upto 50 uM measured after 48 hrs by MTT assay; format: toxicity, cell-based; conditions: human, hek293, 48 h
[23] = In vivo inhibition of GO/LDHA in Agxt1 knockdown PH1 C57BL/6 mouse assessed as decrease in urine oxalate level at 20 mg/kg, po administered for 5 days relative to control; format: functional; set-up: scale not given: the % may be the effect or the level left; conditions: time 5 day
Method in brief: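 Agxt1-/- (PH1) mice, ten males, dosed orally at 20 mg/kg body weight once daily for 5 days. 24-h urine was collected, and oxalate was normalised to creatinine. Urine glycolate was also measured. Values are expressed as % of each animal's own basal pre-treatment excretion, which serves as the control, and are reported as mean ± SE.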

[24] = test system: Mus musculus; experiment: In vivo inhibition of GO/LDHA in Agxt1 knockdown PH1 C57BL/6 mouse assessed as increase in urine glycolate level at 20 mg/kg, po administered for 5 days relative to control; format: functional, organism-based; conditions: time 5.0 day
Method in brief: (§8)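 Ten male Agxt1-/- mice dosed orally at 20 mg/kg daily for 5 days; 24-h urine oxalate (creatinine-normalized) and glycolate compared with pre-treatment baseline; clinical signs of toxicity monitored; mean ± SE.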

[25] = Toxicity in Agxt1 knockdown PH1 C57BL/6 mouse assessed as tolerance at 20 mg/kg, po administered for 5 days; format: organism-based; conditions: in vivo, pH 1, 20 mg/kg, 120 h, time 5 day; method in brief: as §8
[26] = Toxicity in Agxt1 knockdown PH1 C57BL/6 mouse assessed as clinical signs of toxicity at 20 mg/kg, po administered for 5 days; format: organism-based; conditions: in vivo, pH 1, 20 mg/kg, 120 h, time 5 day; method in brief: as §8

T2 sequence (P07195 whole entry): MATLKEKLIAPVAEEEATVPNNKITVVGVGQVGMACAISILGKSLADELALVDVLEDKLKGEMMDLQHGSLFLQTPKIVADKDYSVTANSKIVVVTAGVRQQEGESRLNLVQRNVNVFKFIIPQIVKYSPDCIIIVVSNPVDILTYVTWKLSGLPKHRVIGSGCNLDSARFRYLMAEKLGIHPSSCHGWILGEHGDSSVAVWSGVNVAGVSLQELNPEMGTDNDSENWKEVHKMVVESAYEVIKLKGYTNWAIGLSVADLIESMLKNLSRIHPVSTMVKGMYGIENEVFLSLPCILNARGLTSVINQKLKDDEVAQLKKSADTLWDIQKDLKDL

SMILES: C#CCNCc1ccc(-c2ccc(O)c(C(=O)O)c2)o1.N
- IC50 [1]: 8.1 µM
- IC50 [2]: 11.8 µM
- Ki [3]: 10.5 µM
- Ki [4]: 5.1 µM
- Ki [5]: 2 µM
- inhibition [6]: Active
- Activity [7]: Non-Toxic
- Activity [8]: Non-Toxic
- Activity [9]: Non-Toxic
- Activity [10]: 70%
- Activity [11]: 90%
- Activity [12]: 90%
- Activity [13]: 90%
- Activity [14]: 70%
- Activity [15]: 70%
- EC50 [16]: 4 µM
- EC50 [17]: 1.2 µM
- EC50 [18]: 1.7 µM
- EC50 [19]: 3.8 µM
- EC50 [20]: 2.7 µM
- EC50 [21]: 1.9 µM
- Activity [22]: Non-Toxic
- Activity [23]: 50%
- Activity [24]: Active
- Activity [25]: Non-Toxic
- Activity [26]: Non-Toxic
